Data taken from paper PMC4802972 (Biochimica et biophysica acta, 2014).
Read-outs that look alike come from different tables or passages of the source.

What was measured:
S. aureus BstA [1] = format: biochemical, Staphylococcus aureus; conditions: for reduction of enzymatic rate compared to untreated +BstA reaction / reaction rate of +BstA reaction after treatment: 1 mM phenanthroline, 220 nM BstA; for reaction rate of +BstA reaction after treatment: 50 μM BSH, 23°C
S. aureus BstA [2] = experiment: Direct BstA reactions; format: biochemical, Staphylococcus aureus; conditions: for BstA dependence of reaction with BSH: with and without BstA
In short: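 Purified His6-tag-cleaved S. aureus BstA, expressed in E. coli C41 (DE3). Cerulenin and BSH, 500 μM each, reacted with and without 220 nM BstA. Samples diluted 5-fold into 10 mM methanesulfonic acid, concentrated, then run on C18 reverse-phase HPLC at 0.4 mL/min with a 0–70% B gradient over 40 min (A 0.05% TFA-water, B 60% acetonitrile-water). Detection at 220 nm.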

BstA [3] = biological target: T1, BstA (Staphylococcus aureus, UniProt A0A0H2XDW9); experiment: Inhibition constants of carboxamido-1,3,4-oxadiazole kinase inhibitors; format: biochemical
BstA [4] = biological target: T1, BstA; experiment: Saturation kinetics of BstA; format: biochemical; conditions: for kcat: pH 7.0, BSH and mBCl at 37°C with 220 nM BstA, CDNB at 23°C with 2.8 μM BstA
S. aureus MW2 = conditions: cited from earlier work
[5] = Direct non-enzymatic reaction with BSH
S. aureus FosB = conditions: read-out: Km of FosB for BSH; cited from earlier work
[6] = cited from earlier work
[7] = + 220 nM BstA, 50 μM thiol, 50 μM mBCl, pH 7.0
[8] = − BstA, 50 μM thiol, 50 μM mBCl, pH 7.0

For `c1cnc2c(c1)ccc1ncccc12` [1,7-phenanthroline], the “reduction of enzymatic rate compared to untreated +BstA reaction” value (S. aureus BstA [1]) was 27% and the “reaction rate of +BstA reaction after treatment” value (S. aureus BstA [1]; 50 μM mBCl) was 105 nmol/min/mg.

In the case of `CC(=O)N[C@@H](CS)C(=O)N[C@H]1[C@@H](OC2[C@H](O)[C@H](O)C(O)[C@H](O)[C@H]2O)O[C@H](CO)[C@@H](O)[C@@H]1O` (some centres unmarked) [Mycothiol, mycothiol], the “Specific Activity + BstA” value (S. aureus BstA [1]; [7]) is reported as 3.3 ± 0.1 nmol/min/mg and the “Specific Activity − BstA” value (S. aureus BstA [1]; [8]) is reported as 3.0 ± 0.1 nmol/min/mg.

In the case of `C[S+]([O-])CCCCN=C=S` (centres unmarked) [sulforaphane], the “BstA dependence of reaction with BSH” value (S. aureus BstA [2]) is reported as “BstA-independent”.

In the case of `CCCCCC(O)/C=C/C=O` (centres unmarked) [4-hydroxynonenal], the “BstA dependence of reaction with BSH” value (S. aureus BstA [2]) is reported as “BstA-independent”.

For `O=C(Nc1nnc(-c2ccc(F)cc2)o1)c1ccc(Br)s1` [compound 3, 5-bromo-N-[5-(4-fluorophenyl)-1,3,4-oxadiazol-2-yl]thiophene-2-carboxamide], the Ki (BstA [3]) was roughly 3 µM and the “inhibition of BstA in concentration dependent inhibitor studies” value (BstA [3]; 5 μM inhibitor) was “effective inhibitor”.

For `N[C@@H](CS)C(=O)O` [Cysteine, cysteine], the “Specific Activity + BstA” value (S. aureus BstA [1]; [7]) was 8.3 ± 0.5 nmol/min/mg and the “Specific Activity − BstA” value (S. aureus BstA [1]; [8]) was 6.7 ± 0.3 nmol/min/mg.

With `O=[N+]([O-])c1ccc(Cl)c([N+](=O)[O-])c1` [CDNB, 1-chloro-2,4-dinitrobenzene] the “catalytic efficiency below that of mBCl” value (BstA [4]; CDNB vs mBCl) was 8 fold and the kcat (BstA [4]) was 0.22 ± 0.02 s⁻¹.

With `Cc1c(C)n2c(CCl)c(C)c(=O)n2c1=O` [mBCl, monochlorobimane] the “Km below the Km of CDNB” value (BstA [4]; mBCl vs CDNB) was “over 10 fold” and the kcat (BstA [4]) was 0.30 ± 0.02 s⁻¹.

For `OO` [hydrogen peroxide], the “increase of bstA expression” value (S. aureus MW2) is listed as 3 fold, the “upregulation of brxB ortholog” value (S. aureus MW2) is listed as 6 fold and the “upregulation of glxA ortholog” value (S. aureus MW2) is listed as 2 fold.

With `CO[C@H]1/C=C/O[C@@]2(C)Oc3c(C)c(O)c4c(c3C2=O)C(=O)C=C(NC(=O)/C(C)=C\C=C\[C@H](C)[C@H](O)[C@@H](C)[C@@H](O)[C@@H](C)[C@H](OC(C)=O)[C@@H]1C)C4=O` [rifamycin S] the “rate of direct reaction with BSH” value ([5]; 50 μM each, pH 7.0 and pH 6.0, BstA-independent) was greater than 35 µM/min and the “BstA dependence of reaction with BSH” value (S. aureus BstA [2]) was “BstA-independent”.

For `c1cnc2c(c1)ccc1cccnc12` [1,10-phenanthroline], the “reduction of enzymatic rate compared to untreated +BstA reaction” value (S. aureus BstA [1]) was greater than 99% and the “reaction rate of +BstA reaction after treatment” value (S. aureus BstA [1]; 50 μM mBCl) was 12.5 ± 0.7 nmol/min/mg.

With `N[C@@H](CCC(=O)N[C@@H](CS)C(=O)NCC(=O)O)C(=O)O` [Glutathione, glutathione] the “Specific Activity + BstA” value (S. aureus BstA [1]; pH 7) was 3.9 ± 0.1 nmol/min/mg and the “Specific Activity − BstA” value (S. aureus BstA [1]; pH 7) was 4.4 ± 0.4 nmol/min/mg.

For `N[C@@H](CS)C(=O)N[C@H]1[C@@H](O[C@@H](CC(=O)O)C(=O)O)O[C@H](CO)[C@@H](O)[C@@H]1O` [BSH, bacillithiol], the Km (S. aureus FosB) is given as 4.2 ± 0.7 mM, the “Km of BstA for BSH lower than that of S. aureus FosB” value (BstA [4]; BstA vs FosB) is given as 260 fold and the kcat (BstA [4]) is given as 0.21 ± 0.01 s⁻¹. The “Specific Activity + BstA” value (S. aureus BstA [1]; [7]) was 152 ± 8 nmol/min/mg, the “Specific Activity − BstA” value (S. aureus BstA [1]; [8]) was 8.4 ± 0.3 nmol/min/mg and the “thiol pKa” value [6] was 7.46.

With `C=C(CC)C(=O)c1ccc(OCC(=O)O)c(Cl)c1Cl` [etacrynic acid] the “BstA dependence of reaction with BSH” value (S. aureus BstA [2]) was “BstA-independent”.

In the case of `C/C=C/C/C=C/CCC(=O)[C@H]1O[C@H]1C(N)=O` [cerulenin], the “non-enzymatic rate of adduct formation with BSH” value ([5]; 500 μM cerulenin, 500 μM BSH, −BstA) is reported as 170 nmol/min/mg, the “adduct formation rate with BSH, +BstA” value (S. aureus BstA [2]; 500 μM cerulenin, 500 μM BSH, 220 nM BstA) is reported as 300 nmol/min/mg and the “BstA catalyzed reaction rate” value (S. aureus BstA [2]; cerulenin with BSH, net enzymatic rate) is reported as 130 nmol/min/mg. The “BstA dependence of reaction with BSH” value (S. aureus BstA [2]) was “weak substrate”.

For `O=C(O)CN(CCN(CC(=O)O)CC(=O)O)CC(=O)O` [EDTA, ethylenediaminetetraacetic acid], the “effect on BstA activity” value (S. aureus BstA [1]) was “abolished activity”.

For `CC(C)(COP(=O)(O)OP(=O)(O)OC[C@H]1O[C@@H](n2cnc3c(N)ncnc32)[C@H](O)[C@@H]1OP(=O)(O)O)[C@@H](O)C(=O)NCCC(=O)NCCS` [Coenzyme A, coenzyme A], the “Specific Activity + BstA” value (S. aureus BstA [1]; [7]) is given as 1.4 ± 0.1 nmol/min/mg, the “Specific Activity − BstA” value (S. aureus BstA [1]; [8]) is given as 1.2 ± 0.1 nmol/min/mg and the “thiol pKa” value [6] is given as 9.6.

In the case of `OCl` [hypochlorous acid], the “increase of bstA expression” value (S. aureus MW2) is listed as 2 fold, the “upregulation of brxB ortholog” value (S. aureus MW2) is listed as 2 fold and the “upregulation of glxA ortholog” value (S. aureus MW2) is listed as 3 fold.
